Test [1] addresses T1, Mitogen-activated protein kinase kinase kinase 2 (Homo sapiens) (UniProt Q9Y2U5).
T1 sequence (whole entry): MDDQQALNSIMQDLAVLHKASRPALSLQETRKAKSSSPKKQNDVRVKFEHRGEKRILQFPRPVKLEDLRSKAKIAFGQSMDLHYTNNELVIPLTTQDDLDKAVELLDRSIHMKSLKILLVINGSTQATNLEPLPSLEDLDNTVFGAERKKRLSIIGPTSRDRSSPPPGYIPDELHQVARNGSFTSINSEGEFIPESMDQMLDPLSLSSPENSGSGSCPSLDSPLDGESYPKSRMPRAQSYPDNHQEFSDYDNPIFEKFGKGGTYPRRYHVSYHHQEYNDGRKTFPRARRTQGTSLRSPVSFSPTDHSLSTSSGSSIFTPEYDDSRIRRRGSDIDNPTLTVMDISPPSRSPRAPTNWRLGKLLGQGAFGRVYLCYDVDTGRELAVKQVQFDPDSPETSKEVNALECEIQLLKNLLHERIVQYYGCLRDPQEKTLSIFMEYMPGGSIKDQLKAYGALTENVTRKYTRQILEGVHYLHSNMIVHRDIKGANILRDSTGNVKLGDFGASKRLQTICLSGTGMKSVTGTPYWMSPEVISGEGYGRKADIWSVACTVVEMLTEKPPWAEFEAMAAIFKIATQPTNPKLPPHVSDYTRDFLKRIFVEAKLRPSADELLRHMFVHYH
In words: Inhibition of MAP3K2 Lys1 labeling site harbouring VYLCYDVDTGRELAVKQVQFDPDSPETSKEVNALECEIQLLK in human A-375 cells at 5 uM by KiNativ Profiling analysis relative to control. It is filed as cell-based.

For test [2], the target named is T2, Interleukin-1 receptor-associated kinase 4 (Homo sapiens) (UniProt Q9NWZ3).
T2 sequence (whole entry): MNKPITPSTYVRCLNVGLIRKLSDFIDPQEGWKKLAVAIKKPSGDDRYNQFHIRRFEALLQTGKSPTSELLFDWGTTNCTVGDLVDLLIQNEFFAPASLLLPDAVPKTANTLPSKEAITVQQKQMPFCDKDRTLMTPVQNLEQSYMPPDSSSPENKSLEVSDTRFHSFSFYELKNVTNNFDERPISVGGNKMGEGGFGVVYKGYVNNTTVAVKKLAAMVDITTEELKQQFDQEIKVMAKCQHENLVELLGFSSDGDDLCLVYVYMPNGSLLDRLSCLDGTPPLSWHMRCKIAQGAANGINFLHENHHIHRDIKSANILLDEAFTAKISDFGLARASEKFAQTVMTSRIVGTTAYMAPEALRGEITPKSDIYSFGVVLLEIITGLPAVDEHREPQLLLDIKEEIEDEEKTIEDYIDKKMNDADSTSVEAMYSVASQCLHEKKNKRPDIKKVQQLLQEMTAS
In words: Inhibition of IRAK4 Lys2 labeling site in human A-375 cells at 0.05 uM by KiNativ Profiling analysis relative to control. Type of test: cell-based.

The target in test [3] is Ribosomal protein S6 kinase alpha-1 (Homo sapiens) (UniProt Q15418). The experiment in a line: Inhibition of RSK1 Protein Kinase Domain in human A-375 cells at 0.05 uM by KiNativ Profiling analysis relative to control. Type of test: cell-based.
Test [4] concerns the target Misshapen-like kinase 1 (Homo sapiens) (UniProt Q8N4C8). In words: Inhibition of ZC3/MINK Lys2 labeling site in human A-375 cells at 0.05 uM by KiNativ Profiling analysis relative to control. It is filed as cell-based.
The target of test [5] is DNA-PK/Ku70/Ku85 (Homo sapiens) (UniProt P78527+P12956+P13010). In words: Inhibition of DNAPK ATP labeling site harbouring EHPFLVKGGEDLR in human A-375 cells at 5 uM by KiNativ Profiling analysis relative to control. Type of test: cell-based. An outline of the steps: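 Live A375 melanoma cells were treated with compound at 0.5 or 5 μM, then lysed. Lysates were labeled with a lysine-reactive ATP or ADP-biotin probe. The read-out was protection of each kinase probe-labeling site from labeling, relative to control.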

Test [6] addresses Ribosomal protein S6 kinase alpha-1 (Homo sapiens) (UniProt Q15418). The experiment in a line: Inhibition of RSK1 domain2 Lys2 labeling site in human A-375 cells at 5 uM by KiNativ Profiling analysis relative to control. Type of test: cell-based. An outline of the steps: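 Live A375 melanoma cells treated with compound at 5 or 0.5 μM, then lysed. Lysate kinases were labeled with a lysine-reactive ATP or ADP-biotin probe. Inhibition was read as protection of labeling sites from the probe.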

Test [7] has as its target 5'-AMP-activated protein kinase catalytic subunit alpha-1 (Homo sapiens) (UniProt Q13131). In words: Inhibition of AMPKa1 Lys1 labeling site in human A-375 cells at 0.05 uM by KiNativ Profiling analysis relative to control. It is filed as cell-based.
The target in test [8] is T3, Kinase suppressor of Ras 1 (Homo sapiens) (UniProt Q8IVT5).
T3 sequence (whole entry): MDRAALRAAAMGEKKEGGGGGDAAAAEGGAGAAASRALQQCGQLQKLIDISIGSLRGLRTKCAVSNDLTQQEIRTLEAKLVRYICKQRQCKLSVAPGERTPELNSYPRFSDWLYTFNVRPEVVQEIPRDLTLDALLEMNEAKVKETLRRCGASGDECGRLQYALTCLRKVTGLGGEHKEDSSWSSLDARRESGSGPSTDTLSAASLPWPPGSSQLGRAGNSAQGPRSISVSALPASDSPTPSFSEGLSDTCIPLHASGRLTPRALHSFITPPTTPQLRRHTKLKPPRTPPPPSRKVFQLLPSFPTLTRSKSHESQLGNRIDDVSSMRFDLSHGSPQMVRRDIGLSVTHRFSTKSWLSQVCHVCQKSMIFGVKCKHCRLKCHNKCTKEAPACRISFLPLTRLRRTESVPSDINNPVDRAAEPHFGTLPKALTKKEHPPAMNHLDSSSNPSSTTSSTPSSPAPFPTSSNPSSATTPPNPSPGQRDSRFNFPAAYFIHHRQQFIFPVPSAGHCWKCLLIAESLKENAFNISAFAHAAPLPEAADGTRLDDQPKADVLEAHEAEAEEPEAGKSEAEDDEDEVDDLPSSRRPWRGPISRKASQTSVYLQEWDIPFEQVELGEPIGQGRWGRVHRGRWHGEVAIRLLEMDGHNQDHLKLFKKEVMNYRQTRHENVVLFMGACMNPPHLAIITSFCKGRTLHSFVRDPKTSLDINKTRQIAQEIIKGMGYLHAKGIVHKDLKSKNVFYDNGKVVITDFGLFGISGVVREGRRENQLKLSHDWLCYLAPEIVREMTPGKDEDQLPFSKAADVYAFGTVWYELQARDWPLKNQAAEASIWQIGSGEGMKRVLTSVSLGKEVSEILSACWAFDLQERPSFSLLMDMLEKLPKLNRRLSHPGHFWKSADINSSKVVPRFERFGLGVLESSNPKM
In words: Inhibition of KSR1 ACT labeling site harbouring SKNVFYDNGK in human A-375 cells at 5 uM by KiNativ Profiling analysis relative to control. Type of test: cell-based.

Test [9] addresses Ribosomal protein S6 kinase alpha-3 (Homo sapiens) (UniProt P51812). In words: Inhibition of RSK2 domain2 Protein Kinase Domain in human A-375 cells at 0.05 uM by KiNativ Profiling analysis relative to control. Type of test: cell-based.
In test [10] the target is Tyrosine-protein kinase Fes/Fps (Homo sapiens, UniProt P07332). In words: Inhibition of FES Lys1 labeling site in human Huh-7 cell lysate at 1 uM by KiNativ Profiling analysis relative to control. It is filed as subcellular.
Chain of Tyrosine-protein kinase Fes/Fps (P07332 whole entry): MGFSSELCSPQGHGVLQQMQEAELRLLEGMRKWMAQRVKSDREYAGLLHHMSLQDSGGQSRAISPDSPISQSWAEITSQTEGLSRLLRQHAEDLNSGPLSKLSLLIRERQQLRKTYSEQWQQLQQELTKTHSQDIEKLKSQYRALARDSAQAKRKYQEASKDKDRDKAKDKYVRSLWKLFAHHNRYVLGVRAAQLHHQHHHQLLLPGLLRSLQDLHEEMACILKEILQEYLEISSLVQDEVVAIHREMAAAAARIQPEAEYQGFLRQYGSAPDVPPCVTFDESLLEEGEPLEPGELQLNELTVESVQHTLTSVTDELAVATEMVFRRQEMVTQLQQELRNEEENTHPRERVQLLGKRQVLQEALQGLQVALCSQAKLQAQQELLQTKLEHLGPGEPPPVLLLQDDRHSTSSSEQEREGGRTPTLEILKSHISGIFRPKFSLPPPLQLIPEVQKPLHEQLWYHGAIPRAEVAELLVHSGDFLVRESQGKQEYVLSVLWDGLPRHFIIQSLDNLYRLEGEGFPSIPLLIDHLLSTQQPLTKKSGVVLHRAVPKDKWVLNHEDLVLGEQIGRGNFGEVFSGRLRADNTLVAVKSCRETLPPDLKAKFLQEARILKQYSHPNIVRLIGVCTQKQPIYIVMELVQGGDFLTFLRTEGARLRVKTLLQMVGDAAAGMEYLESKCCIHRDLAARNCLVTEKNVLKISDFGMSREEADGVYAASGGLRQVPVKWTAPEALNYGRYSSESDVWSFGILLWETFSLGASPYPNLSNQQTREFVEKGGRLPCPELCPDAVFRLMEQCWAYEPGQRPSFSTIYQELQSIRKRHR

Chain of Ribosomal protein S6 kinase alpha-1 (Homo sapiens) (Q15418 whole entry, the tested form may be a part): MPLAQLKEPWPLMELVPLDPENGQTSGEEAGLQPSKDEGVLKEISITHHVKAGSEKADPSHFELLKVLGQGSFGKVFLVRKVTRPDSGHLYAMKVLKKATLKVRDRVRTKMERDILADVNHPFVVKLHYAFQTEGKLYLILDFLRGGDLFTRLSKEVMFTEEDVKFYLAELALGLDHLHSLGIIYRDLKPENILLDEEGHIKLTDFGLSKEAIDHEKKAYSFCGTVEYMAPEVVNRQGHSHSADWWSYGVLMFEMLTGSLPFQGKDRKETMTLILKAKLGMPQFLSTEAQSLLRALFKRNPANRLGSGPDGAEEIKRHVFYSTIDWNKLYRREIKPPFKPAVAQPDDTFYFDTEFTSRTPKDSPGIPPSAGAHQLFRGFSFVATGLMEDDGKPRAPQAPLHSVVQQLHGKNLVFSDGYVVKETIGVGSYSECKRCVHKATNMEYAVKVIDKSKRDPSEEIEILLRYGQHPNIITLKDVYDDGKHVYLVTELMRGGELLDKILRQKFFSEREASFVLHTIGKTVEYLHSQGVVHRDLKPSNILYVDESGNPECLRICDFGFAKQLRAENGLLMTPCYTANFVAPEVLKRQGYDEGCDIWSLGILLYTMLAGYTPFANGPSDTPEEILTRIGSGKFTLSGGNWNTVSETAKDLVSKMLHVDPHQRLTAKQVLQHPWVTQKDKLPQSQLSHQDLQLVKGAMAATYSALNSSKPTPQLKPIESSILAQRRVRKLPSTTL
Chain of 5'-AMP-activated protein kinase catalytic subunit alpha-1 (Homo sapiens) (Q13131 whole entry, looked up): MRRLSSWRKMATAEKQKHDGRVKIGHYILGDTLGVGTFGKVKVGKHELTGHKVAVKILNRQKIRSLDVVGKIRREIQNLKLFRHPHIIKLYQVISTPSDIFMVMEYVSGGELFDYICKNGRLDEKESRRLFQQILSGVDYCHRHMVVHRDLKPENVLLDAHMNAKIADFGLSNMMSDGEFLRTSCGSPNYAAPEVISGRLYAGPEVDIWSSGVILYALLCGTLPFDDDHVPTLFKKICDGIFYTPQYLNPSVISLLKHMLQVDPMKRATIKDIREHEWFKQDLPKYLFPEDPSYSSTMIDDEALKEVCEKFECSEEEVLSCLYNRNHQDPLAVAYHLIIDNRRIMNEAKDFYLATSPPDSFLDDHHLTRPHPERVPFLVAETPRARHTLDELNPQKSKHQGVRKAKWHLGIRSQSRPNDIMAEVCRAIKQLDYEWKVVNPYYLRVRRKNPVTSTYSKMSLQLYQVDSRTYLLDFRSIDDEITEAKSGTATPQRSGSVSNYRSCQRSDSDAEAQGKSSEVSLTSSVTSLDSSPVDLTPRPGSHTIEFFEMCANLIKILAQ
Chain of Ribosomal protein S6 kinase alpha-3 (Homo sapiens) (P51812 whole entry, the tested form may be a part): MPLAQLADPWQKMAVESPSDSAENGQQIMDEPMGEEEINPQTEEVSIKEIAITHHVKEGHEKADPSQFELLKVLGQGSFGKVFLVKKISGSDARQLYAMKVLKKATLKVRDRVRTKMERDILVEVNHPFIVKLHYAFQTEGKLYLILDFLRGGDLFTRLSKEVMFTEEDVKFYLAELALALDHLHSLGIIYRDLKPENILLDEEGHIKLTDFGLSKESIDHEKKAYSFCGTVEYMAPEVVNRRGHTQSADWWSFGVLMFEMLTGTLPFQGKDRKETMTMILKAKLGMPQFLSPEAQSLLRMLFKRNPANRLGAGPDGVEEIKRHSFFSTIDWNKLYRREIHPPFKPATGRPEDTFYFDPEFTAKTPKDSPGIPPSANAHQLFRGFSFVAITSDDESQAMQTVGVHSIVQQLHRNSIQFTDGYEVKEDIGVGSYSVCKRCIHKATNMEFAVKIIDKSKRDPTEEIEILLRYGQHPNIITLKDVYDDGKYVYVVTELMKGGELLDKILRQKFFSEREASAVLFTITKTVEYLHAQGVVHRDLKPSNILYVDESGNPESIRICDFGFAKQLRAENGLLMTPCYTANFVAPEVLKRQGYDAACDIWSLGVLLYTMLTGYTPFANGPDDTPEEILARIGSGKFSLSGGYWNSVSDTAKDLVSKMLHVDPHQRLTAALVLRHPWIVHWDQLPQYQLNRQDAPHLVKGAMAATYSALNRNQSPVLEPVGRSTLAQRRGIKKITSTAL
Chain of Misshapen-like kinase 1 (Homo sapiens) (Q8N4C8 whole entry, looked up): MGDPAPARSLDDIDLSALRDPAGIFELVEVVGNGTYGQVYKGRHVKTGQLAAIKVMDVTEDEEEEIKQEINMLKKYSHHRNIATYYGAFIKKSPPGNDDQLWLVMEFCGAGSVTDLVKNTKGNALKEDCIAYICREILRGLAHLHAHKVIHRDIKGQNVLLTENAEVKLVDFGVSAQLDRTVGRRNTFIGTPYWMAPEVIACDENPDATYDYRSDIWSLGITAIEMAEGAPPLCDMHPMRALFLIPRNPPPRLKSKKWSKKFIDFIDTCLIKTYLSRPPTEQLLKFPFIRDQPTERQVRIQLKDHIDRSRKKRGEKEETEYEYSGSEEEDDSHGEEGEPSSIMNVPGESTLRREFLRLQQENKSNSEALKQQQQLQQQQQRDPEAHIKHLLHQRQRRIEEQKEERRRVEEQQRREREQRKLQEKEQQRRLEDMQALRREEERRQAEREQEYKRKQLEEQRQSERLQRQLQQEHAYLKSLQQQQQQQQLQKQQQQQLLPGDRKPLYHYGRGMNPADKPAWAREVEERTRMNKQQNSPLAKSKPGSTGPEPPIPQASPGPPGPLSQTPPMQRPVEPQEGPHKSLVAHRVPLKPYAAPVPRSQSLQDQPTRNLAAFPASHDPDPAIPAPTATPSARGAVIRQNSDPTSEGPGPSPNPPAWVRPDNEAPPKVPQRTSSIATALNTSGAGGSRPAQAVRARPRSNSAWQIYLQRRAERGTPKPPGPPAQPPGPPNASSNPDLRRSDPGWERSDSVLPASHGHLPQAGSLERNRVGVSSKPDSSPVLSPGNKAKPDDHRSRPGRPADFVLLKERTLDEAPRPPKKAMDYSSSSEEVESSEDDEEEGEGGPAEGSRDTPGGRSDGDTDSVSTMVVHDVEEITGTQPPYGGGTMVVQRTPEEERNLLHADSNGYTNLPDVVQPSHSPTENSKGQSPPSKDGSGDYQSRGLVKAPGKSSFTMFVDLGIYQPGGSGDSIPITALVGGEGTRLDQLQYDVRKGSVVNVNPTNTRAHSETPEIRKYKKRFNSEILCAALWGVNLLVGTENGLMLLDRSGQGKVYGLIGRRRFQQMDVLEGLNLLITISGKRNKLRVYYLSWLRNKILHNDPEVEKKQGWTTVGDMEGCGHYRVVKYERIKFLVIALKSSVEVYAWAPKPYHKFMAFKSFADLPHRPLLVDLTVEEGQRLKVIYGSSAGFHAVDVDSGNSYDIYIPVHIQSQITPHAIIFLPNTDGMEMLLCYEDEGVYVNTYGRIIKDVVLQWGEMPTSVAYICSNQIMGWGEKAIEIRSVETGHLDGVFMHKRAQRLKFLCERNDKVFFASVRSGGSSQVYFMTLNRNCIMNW

The inhibition is the relative decrease from the control value, in per cent. `CCN1CCN(Cc2ccc(NC(=O)c3ccc(C)c(/C=C/c4cnc5[nH]ccc5c4OC)c3)cc2C(F)(F)F)CC1`: the inhibition in test [1] is 55.5%; in test [2], 9.7%; in test [3], 1.4%; in test [4] it was 19.5%; in test [5], 15.4%; in test [6], 3.9%. In addition, the inhibition is 7.4% in test [7], 12.2% in [8] and -9.9% in test [9].

As for `CCN1CCN(Cc2ccc(NC(=O)c3ccc(C)c(Oc4ccnc5[nH]ccc45)c3)cc2C(F)(F)F)CC1`, the inhibition is 42.3% in test [1]; 6.9% in test [2]; -4.7% in test [3]; 32.6% in test [4]; 12.4% in test [5]; 1.8% in [6]. In addition, the inhibition was determined as 13.4% in test [7], 32.1% in test [8] and 3.1% in [9].

With `CNc1cc(Oc2cc(C(=O)Nc3cc(-n4cnc(C)c4)cc(C(F)(F)F)c3)ccc2C)ncn1`, the inhibition in [10] is 20%.

As to `CNc1cc(Oc2cc(C(=O)Nc3cc(N4CCN(C)CC4)cc(C(F)(F)F)c3)ccc2C)ncn1`, the inhibition in test [10] came to 11.2%.

The values above are taken from ChEMBL document CHEMBL5696442, “Discovery of type II inhibitors of TGFβ-activated kinase 1 (TAK1) and mitogen-activated protein kinase kinase kinase kinase 2 (MAP4K2)” (J Med Chem, 2015).
